Results taken from ChEMBL document CHEMBL3763128, “Synthesis and antibacterial evaluation of novel 4″-glycyl linked quinolyl-azithromycins with potent activity against macrolide-resistant pathogens” (2016).
In brackets after ≈: the same amount, converted by molar mass.

Experiments:
Format in all cases: functional
[1] = system: Streptococcus pneumoniae; assay: Antibacterial activity against efflux mediated macrolide resistant Streptococcus pneumoniae by agar microdilution method
How it was run: (§1)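 Agar microdilution per NCCLS guidelines; MIC reported in μg/mL; differences treated as significant only when more than a factor of 2 (one dilution) apart.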

[2] = system: Streptococcus pyogenes; assay: Antibacterial activity against efflux mediated macrolide resistant Streptococcus pyogenes by agar microdilution method; how it was run: as §1
[3] = system: Moraxella catarrhalis; assay: Antibacterial activity against Moraxella catarrhalis by agar microdilution method
How it was run: (§2)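 MIC by agar microdilution following NCCLS guidelines. Values in μg/mL. Only differences of more than one twofold dilution were treated as significant. Ery-S denotes erythromycin-susceptible strains.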

[4] = system: Staphylococcus aureus; assay: Antibacterial activity against constitutive macrolide-lincosamide-streptogramin B resistant Staphylococcus aureus by agar microdilution method; how it was run: as §1
[5] = system: Streptococcus pneumoniae; assay: Antibacterial activity against constitutive macrolide-lincosamide-streptogramin B resistant Streptococcus pneumoniae by agar microdilution method; how it was run: as §1
[6] = system: Streptococcus pyogenes; assay: Antibacterial activity against erythromycin-susceptible Streptococcus pyogenes by agar microdilution method; how it was run: as §2
[7] = system: Streptococcus pyogenes; assay: Antibacterial activity against constitutive macrolide-lincosamide-streptogramin B resistant Streptococcus pyogenes by agar microdilution method; how it was run: as §1
[8] = system: Staphylococcus aureus; assay: Antibacterial activity against erythromycin-susceptible Staphylococcus aureus by agar microdilution method; how it was run: as §2
[9] = system: Streptococcus pyogenes; assay: Antibacterial activity against inducibly macrolide-lincosamide-streptogramin B resistant Streptococcus pyogenes by agar microdilution method; how it was run: as §1
[10] = system: Staphylococcus aureus; assay: Antibacterial activity against inducibly macrolide-lincosamide-streptogramin B resistant Staphylococcus aureus by agar microdilution method; how it was run: as §1
[11] = system: Staphylococcus aureus; assay: Antibacterial activity against efflux mediated macrolide resistant Staphylococcus aureus by agar microdilution method; how it was run: as §1
[12] = system: Streptococcus pneumoniae; assay: Antibacterial activity against erythromycin-susceptible Streptococcus pneumoniae by agar microdilution method; how it was run: as §2
[13] = system: Haemophilus influenzae; assay: Antibacterial activity against Haemophilus influenzae by agar microdilution method; how it was run: as §2

## CCC1OC(=O)[C@H](C)[C@@H](O[C@H]2C[C@@](C)(OC)[C@@H](OC(=O)CNCCCNCCOCCOCCNc3cc4c(cc3F)c(=O)c(C(=O)O)cn4C3CC3)[C@H](C)O2)C(C)[C@@H](O[C@@H]2O[C@H](C)C[C@H](N(C)C)[C@H]2O)[C@](C)(O)C[C@@H](C)CN(C)[C@H](C)[C@@H](O)[C@]1(C)O (single isomer, unassigned)
[1]
  MIC: 1 µg/mL (≈ 0.807 µM)
[2]
  MIC: 1 µg/mL (≈ 0.807 µM)
[3]
  MIC: 2 µg/mL (≈ 1.61 µM)
[4]
  MIC: > 64 µg/mL
[5]
  MIC: 2 µg/mL (≈ 1.61 µM)
[6]
  MIC: ≤ 0.125 µg/mL
[7]
  MIC: 4 µg/mL (≈ 3.23 µM)
[8]
  MIC: ≤ 0.125 µg/mL
[9]
  MIC: 0.5 µg/mL (≈ 0.403 µM)
[10]
  MIC: 4 µg/mL (≈ 3.23 µM)
[11]
  MIC: 2 µg/mL (≈ 1.61 µM)
[12]
  MIC: ≤ 0.125 µg/mL
[13]
  MIC: 4 µg/mL (≈ 3.23 µM)

## CCC1OC(=O)[C@H](C)[C@@H](O[C@H]2C[C@@](C)(OC)[C@@H](OC(=O)CNCCCNCCOCCNc3cc4c(=O)c(C(=O)O)cn(C5CC5)c4cc3Cl)[C@H](C)O2)C(C)[C@@H](O[C@@H]2O[C@H](C)C[C@H](N(C)C)[C@H]2O)[C@](C)(O)C[C@@H](C)CN(C)[C@H](C)[C@@H](O)[C@]1(C)O (single isomer, unassigned)
[1]
  MIC: 0.25 µg/mL (≈ 0.206 µM)
[2]
  MIC: 0.5 µg/mL (≈ 0.413 µM)
[3]
  MIC: 0.25 µg/mL (≈ 0.206 µM)
[4]
  MIC: > 64 µg/mL
[5]
  MIC: 0.25 µg/mL (≈ 0.206 µM)
[6]
  MIC: ≤ 0.125 µg/mL
[7]
  MIC: 1 µg/mL (≈ 0.825 µM)
[8]
  MIC: ≤ 0.125 µg/mL
[9]
  MIC: 0.25 µg/mL (≈ 0.206 µM)
[10]
  MIC: 0.5 µg/mL (≈ 0.413 µM)
[11]
  MIC: 0.5 µg/mL (≈ 0.413 µM)
[12]
  MIC: ≤ 0.125 µg/mL
[13]
  MIC: 2 µg/mL (≈ 1.65 µM)

## CCC1OC(=O)[C@H](C)[C@@H](O[C@H]2C[C@@](C)(OC)[C@@H](OC(=O)CNCCCNCCOCCNc3cc4c(cc3F)c(=O)c(C(=O)O)cn4C3CC3)[C@H](C)O2)C(C)[C@@H](O[C@@H]2O[C@H](C)C[C@H](N(C)C)[C@H]2O)[C@](C)(O)C[C@@H](C)CN(C)[C@H](C)[C@@H](O)[C@]1(C)O (single isomer, unassigned)
[1]
  MIC: 0.25 µg/mL (≈ 0.209 µM)
[2]
  MIC: 2 µg/mL (≈ 1.67 µM)
[3]
  MIC: 1 µg/mL (≈ 0.836 µM)
[4]
  MIC: > 64 µg/mL
[5]
  MIC: 2 µg/mL (≈ 1.67 µM)
[6]
  MIC: ≤ 0.125 µg/mL
[7]
  MIC: 4 µg/mL (≈ 3.35 µM)
[8]
  MIC: 0.25 µg/mL (≈ 0.209 µM)
[9]
  MIC: 0.5 µg/mL (≈ 0.418 µM)
[10]
  MIC: 2 µg/mL (≈ 1.67 µM)
[11]
  MIC: 1 µg/mL (≈ 0.836 µM)
[12]
  MIC: ≤ 0.125 µg/mL
[13]
  MIC: 2 µg/mL (≈ 1.67 µM)

## CC[C@H]1OC(=O)[C@@H](C)[C@H](O[C@@H]2C[C@](C)(OC)[C@H](OC(=O)CNC(=O)CCNCCOCCOCCNc3cc4c(=O)c(C(=O)O)cn(C5CC5)c4cc3Cl)[C@@H](C)O2)[C@H](C)[C@H](O[C@H]2O[C@@H](C)C[C@@H](N(C)C)[C@@H]2O)[C@@](C)(O)C[C@H](C)CN(C)[C@@H](C)[C@H](O)[C@@]1(C)O (stereo in doubt)
[1]
  MIC: 1 µg/mL (≈ 0.787 µM)
[2]
  MIC: 2 µg/mL (≈ 1.57 µM)
[3]
  MIC: 1 µg/mL (≈ 0.787 µM)
[4]
  MIC: > 64 µg/mL
[5]
  MIC: 4 µg/mL (≈ 3.15 µM)
[6]
  MIC: ≤ 0.125 µg/mL
[7]
  MIC: 8 µg/mL (≈ 6.3 µM)
[8]
  MIC: ≤ 0.125 µg/mL
[9]
  MIC: 1 µg/mL (≈ 0.787 µM)
[10]
  MIC: 4 µg/mL (≈ 3.15 µM)
[11]
  MIC: 0.5 µg/mL (≈ 0.394 µM)
[12]
  MIC: ≤ 0.125 µg/mL
[13]
  MIC: 4 µg/mL (≈ 3.15 µM)

## CC[C@H]1OC(=O)[C@@H](C)[C@H](O[C@@H]2C[C@](C)(OC)[C@H](OC(=O)CNCCCNCCOCCOCCNc3cc4c(=O)c(C(=O)O)cn(C5CC5)c4cc3Cl)[C@@H](C)O2)[C@H](C)[C@H](O[C@H]2O[C@@H](C)C[C@@H](N(C)C)[C@@H]2O)[C@@](C)(O)C[C@H](C)CN(C)[C@@H](C)[C@H](O)[C@@]1(C)O (stereo in doubt)
[1]
  MIC: 0.5 µg/mL (≈ 0.398 µM)
[2]
  MIC: 1 µg/mL (≈ 0.796 µM)
[3]
  MIC: 0.5 µg/mL (≈ 0.398 µM)
[4]
  MIC: > 64 µg/mL
[5]
  MIC: 1 µg/mL (≈ 0.796 µM)
[6]
  MIC: ≤ 0.125 µg/mL
[7]
  MIC: 2 µg/mL (≈ 1.59 µM)
[8]
  MIC: ≤ 0.125 µg/mL
[9]
  MIC: 0.25 µg/mL (≈ 0.199 µM)
[10]
  MIC: 1 µg/mL (≈ 0.796 µM)
[11]
  MIC: 1 µg/mL (≈ 0.796 µM)
[12]
  MIC: ≤ 0.125 µg/mL
[13]
  MIC: 2 µg/mL (≈ 1.59 µM)

## CC[C@H]1OC(=O)[C@@H](C)[C@H](O[C@@H]2C[C@](C)(OC)[C@H](OC(=O)CNC(=O)CCNCCNc3cc4c(=O)c(C(=O)O)cn(C5CC5)c4cc3Cl)[C@@H](C)O2)[C@H](C)[C@H](O[C@H]2O[C@@H](C)C[C@@H](N(C)C)[C@@H]2O)[C@@](C)(O)C[C@H](C)CN(C)[C@@H](C)[C@H](O)[C@@]1(C)O (stereo in doubt)
[1]
  MIC: 0.25 µg/mL (≈ 0.212 µM)
[2]
  MIC: 0.25 µg/mL (≈ 0.212 µM)
[3]
  MIC: 0.125 µg/mL (≈ 0.106 µM)
[4]
  MIC: > 64 µg/mL
[5]
  MIC: 0.5 µg/mL (≈ 0.423 µM)
[6]
  MIC: ≤ 0.125 µg/mL
[7]
  MIC: 0.5 µg/mL (≈ 0.423 µM)
[8]
  MIC: ≤ 0.125 µg/mL
[9]
  MIC: 0.25 µg/mL (≈ 0.212 µM)
[10]
  MIC: 1 µg/mL (≈ 0.846 µM)
[11]
  MIC: 0.5 µg/mL (≈ 0.423 µM)
[12]
  MIC: ≤ 0.125 µg/mL
[13]
  MIC: 0.5 µg/mL (≈ 0.423 µM)
